{"source": "ChEMBL document CHEMBL3286371", "about": "“wALADin benzimidazoles differentially modulate the function of porphobilinogen synthase orthologs” (J Med Chem, 2014)", "key": {"[1]": {"target": "T1, Delta-aminolevulinic acid dehydratase, chloroplastic (Pisum sativum) (UniProt P30124)", "T1 sequence (whole entry)": "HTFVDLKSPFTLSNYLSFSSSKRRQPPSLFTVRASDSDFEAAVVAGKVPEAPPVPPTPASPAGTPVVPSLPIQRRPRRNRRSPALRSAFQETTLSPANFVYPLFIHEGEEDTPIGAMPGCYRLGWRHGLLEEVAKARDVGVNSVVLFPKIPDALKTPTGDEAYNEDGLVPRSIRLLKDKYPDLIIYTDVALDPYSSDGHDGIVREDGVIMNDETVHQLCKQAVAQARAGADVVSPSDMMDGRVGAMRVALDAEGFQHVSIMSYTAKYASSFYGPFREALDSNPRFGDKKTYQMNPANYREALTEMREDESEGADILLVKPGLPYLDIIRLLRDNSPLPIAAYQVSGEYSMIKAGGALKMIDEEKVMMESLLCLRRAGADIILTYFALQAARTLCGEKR", "assay": "Competitive inhibition of Pisum sativum PBGS using 5-ALA as substrate at 6.25 to 100 uM", "conditions": "Lathyrus oleraceus"}, "[2]": {"target": "Delta-aminolevulinic acid dehydratase (Pseudomonas aeruginosa (strain ATCC 15692 / PAO1 / 1C / PRS 101 / LMG12228)) (UniProt Q59643)", "sequence (Q59643 whole entry)": "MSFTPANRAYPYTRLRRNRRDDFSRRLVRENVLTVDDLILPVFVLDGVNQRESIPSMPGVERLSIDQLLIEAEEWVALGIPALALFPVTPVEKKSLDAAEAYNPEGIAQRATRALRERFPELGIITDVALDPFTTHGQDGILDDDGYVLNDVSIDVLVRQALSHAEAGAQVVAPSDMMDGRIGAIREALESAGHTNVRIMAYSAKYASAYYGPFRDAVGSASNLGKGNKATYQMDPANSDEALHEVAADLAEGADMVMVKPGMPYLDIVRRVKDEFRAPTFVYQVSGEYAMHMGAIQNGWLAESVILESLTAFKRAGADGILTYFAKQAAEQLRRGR", "assay": "Stimulation of Pseudomonas aeruginosa PAO1 recombinant PBGS using 5-ALA as substrate relative to control", "how_it_was_run": "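His-tagged PaPBGS at 150 nM subunit in 100 mM Tris-HCl pH 8.0 with 1 mM MgCl2, 100 mM KCl and 0.2 mM 5-ALA, 10 min at 36 °C, with turnover at most 30%. Porphobilinogen read with Ehrlich's reagent. Activity normalized to 6.7% DMSO control as 100%. EC50 from variable-slope agonist fit.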"}, "[3]": {"target": "Delta-aminolevulinic acid dehydratase (Pseudomonas aeruginosa (strain ATCC 15692 / PAO1 / 1C / PRS 101 / LMG12228)) (UniProt Q59643)", "assay": "Stimulation of Pseudomonas aeruginosa PAO1 recombinant PBGS using 5 mM 5-ALA as substrate assessed as effect on Km at 50 to 200 uM at pH 8 by Michaelis-Menten plot analysis in presence of MgCl2", "how_it_was_run": "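Mg2+ or substrate response curves recorded with and without wALADin1; VMAX, KM and Mg2+ affinity derived from the fits.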"}, "[4]": {"target": "T2, Delta-aminolevulinic acid dehydratase (Wolbachia sp. subsp. Brugia malayi (strain TRS)) (UniProt Q5GSR3)", "T2 sequence (whole entry)": "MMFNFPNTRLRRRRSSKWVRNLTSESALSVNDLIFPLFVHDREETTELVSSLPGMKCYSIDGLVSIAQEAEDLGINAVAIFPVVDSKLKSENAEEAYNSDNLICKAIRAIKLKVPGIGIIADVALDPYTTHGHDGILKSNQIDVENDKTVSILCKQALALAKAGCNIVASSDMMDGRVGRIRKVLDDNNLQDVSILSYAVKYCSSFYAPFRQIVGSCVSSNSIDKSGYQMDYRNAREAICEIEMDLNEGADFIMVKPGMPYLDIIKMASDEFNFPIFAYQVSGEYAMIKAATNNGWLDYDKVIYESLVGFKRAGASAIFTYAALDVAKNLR", "conditions": "25 to 2500 uM"}, "[5]": {"target": "Delta-aminolevulinic acid dehydratase (Pseudomonas aeruginosa (strain ATCC 15692 / PAO1 / 1C / PRS 101 / LMG12228)) (UniProt Q59643)", "assay": "Inhibition of Pseudomonas aeruginosa PAO1 recombinant PBGS assessed as inhibition of octamer-inducing effect of Mg2+ by nondenaturing PAGE analysis", "how_it_was_run": "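PaPBGS (3 μg) preincubated 20 min at 37 °C in assay buffer with 1 mM Mg2+, 100 mM K+ and wALADin1, no 5-ALA. Run on 7.5% nondenaturing PAGE at 4 °C for 15–20 h. Coomassie for oligomer state; in-gel activity with 500 μM 5-ALA stained with Ehrlich's reagent.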"}, "[6]": {"target": "Delta-aminolevulinic acid dehydratase (Yersinia enterocolitica W22703) (UniProt F4MUJ9)", "sequence (F4MUJ9 as listed by the source)": "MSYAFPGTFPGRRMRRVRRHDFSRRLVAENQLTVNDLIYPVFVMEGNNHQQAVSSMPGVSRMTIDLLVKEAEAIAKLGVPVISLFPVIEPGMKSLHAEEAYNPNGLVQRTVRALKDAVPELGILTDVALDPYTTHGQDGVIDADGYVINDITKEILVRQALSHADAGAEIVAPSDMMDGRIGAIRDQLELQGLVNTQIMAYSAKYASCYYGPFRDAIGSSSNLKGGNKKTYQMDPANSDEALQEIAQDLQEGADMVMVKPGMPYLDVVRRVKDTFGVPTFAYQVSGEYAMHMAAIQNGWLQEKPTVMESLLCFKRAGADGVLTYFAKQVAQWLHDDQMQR", "assay": "Stimulation of Yersinia enterocolitica recombinant PBGS expressed in Escherichia coli using 5-ALA as substrate at 10 to 1000 uM at pH 8 in presence of 0.1 to 10000 uM MgCl2"}, "[7]": {"target": "T3, Delta-aminolevulinic acid dehydratase (Escherichia coli (strain K12)) (UniProt P0ACB2)", "T3 sequence (whole entry)": "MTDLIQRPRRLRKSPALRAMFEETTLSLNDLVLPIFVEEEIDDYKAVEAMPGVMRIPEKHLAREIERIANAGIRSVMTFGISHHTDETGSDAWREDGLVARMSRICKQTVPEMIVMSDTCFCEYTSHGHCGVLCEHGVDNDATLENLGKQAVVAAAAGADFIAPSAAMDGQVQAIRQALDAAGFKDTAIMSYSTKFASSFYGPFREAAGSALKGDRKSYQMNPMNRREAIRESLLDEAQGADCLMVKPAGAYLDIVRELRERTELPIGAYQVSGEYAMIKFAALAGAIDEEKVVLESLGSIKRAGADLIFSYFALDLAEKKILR", "assay": "Stimulation of Escherichia coli recombinant PBGS using 5-ALA as substrate at 10 to 1000 uM at pH 8 in presence of MgCl2 and KCl"}, "[8]": {"target": "Delta-aminolevulinic acid dehydratase (Pseudomonas aeruginosa (strain ATCC 15692 / PAO1 / 1C / PRS 101 / LMG12228)) (UniProt Q59643)", "assay": "Binding affinity to Pseudomonas aeruginosa PAO1 recombinant PBGS at 100 to 500 uM by thermal shift assay in presence of KCl"}, "[9]": {"target": "Delta-aminolevulinic acid dehydratase (Pseudomonas aeruginosa (strain ATCC 15692 / PAO1 / 1C / PRS 101 / LMG12228), UniProt Q59643)", "sequence (Q59643 whole entry)": "as the sequence (Q59643 whole entry) above", "assay": "Inhibition of Pseudomonas aeruginosa PAO1 recombinant PBGS using 5-ALA as substrate", "how_it_was_run": "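Turnover kept at or below 30%. Porphobilinogen measured with Ehrlich's reagent. IC50 by variable-slope fit of activity normalized to DMSO control.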"}, "[10]": {"target": "Delta-aminolevulinic acid dehydratase (Pseudomonas aeruginosa (strain ATCC 15692 / PAO1 / 1C / PRS 101 / LMG12228)) (UniProt Q59643)", "assay": "Inhibition of Pseudomonas aeruginosa PAO1 recombinant PBGS using 0.2 mM 5-ALA as substrate at 50 to 200 uM at low pH by buffer scan assay"}, "[11]": {"target": "T1, Delta-aminolevulinic acid dehydratase, chloroplastic (Pisum sativum)", "assay": "Non-competitive inhibition of Pisum sativum PBGS using 5-ALA as substrate at 6.25 to 100 uM", "conditions": "Lathyrus oleraceus"}, "[12]": {"target": "Delta-aminolevulinic acid dehydratase (Pseudomonas aeruginosa (strain ATCC 15692 / PAO1 / 1C / PRS 101 / LMG12228)) (UniProt Q59643)", "assay": "Stimulation of Pseudomonas aeruginosa PAO1 recombinant PBGS assessed as stabilization of dimeric form at 8 to 2000 uM by nondenaturing PAGE analysis in presence of Mg2+ and K+ and 5-ALA"}, "[13]": {"target": "T3, Delta-aminolevulinic acid dehydratase (Escherichia coli (strain K12))", "assay": "Stimulation of Escherichia coli recombinant PBGS using 5-ALA as substrate at 10 to 1000 uM at pH 8 in presence of 0.1 to 10000 uM MgCl2"}, "[14]": {"target": "Delta-aminolevulinic acid dehydratase (Pseudomonas aeruginosa (strain ATCC 15692 / PAO1 / 1C / PRS 101 / LMG12228)) (UniProt Q59643)", "assay": "Competitive inhibition of Pseudomonas aeruginosa PAO1 recombinant PBGS using 0.2 mM 5-ALA as substrate assessed as increase in Km at 50 to 200 uM at pH 7.5 by Michaelis-Menten plot analysis in presence of MgCl2", "how_it_was_run": "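PaPBGS under \"standard inhibitory\" conditions (100 mM Tris-HCl pH 7.5, 1 mM MgCl2, no KCl). 5-ALA varied for substrate-response curves at several wALADin1 levels; KM and VMAX derived from the fits. Incubation at 36 °C.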"}, "[15]": {"target": "T2, Delta-aminolevulinic acid dehydratase (Wolbachia sp. subsp. Brugia malayi (strain TRS))", "conditions": "25 to 2500 uM", "remark": "listed apart in the source"}}, "note": "The source made the active and inactive calls. The rule behind the calls is not given here."}
{"compound": "O=C(O)c1ccc2c(c1)nc(CCNC(=O)c1cccs1)n2Cc1cccc(C(F)(F)F)c1", "values": [{"measurement": "inhibition", "setting": "[1]", "result": "Active"}, {"measurement": "Smax", "setting": "[2]", "result": 123, "unit": "%"}, {"measurement": "Activity", "setting": "[3]", "result": "inactive"}, {"measurement": "inhibition", "setting": "[4]", "result": "inactive"}, {"measurement": "inhibition", "setting": "[5]", "result": "Dose-dependent effect"}, {"measurement": "Activity", "setting": "[6]", "result": "Active"}, {"measurement": "Activity", "setting": "[7]", "result": "Active"}, {"measurement": "Activity", "setting": "[8]", "result": "Active"}, {"measurement": "IC50", "setting": "[9]", "result": 79, "unit": "µM"}, {"measurement": "inhibition", "setting": "[10]", "result": "Active"}, {"measurement": "inhibition", "setting": "[11]", "result": "Active"}, {"measurement": "Activity", "setting": "[12]", "result": "inactive"}, {"measurement": "Activity", "setting": "[13]", "result": "Active"}, {"measurement": "inhibition", "setting": "[14]", "result": "Active"}, {"measurement": "inhibition", "setting": "[15]", "result": "Active"}]}
